Experimental data reported in publication PMC8751737 (International journal of pharmaceutics, 2021).

Key:
[1] = tested on: Calu-3 bearing nude mice; assay: Toxicity study; format: in vivo, BALB/c nude mice
Summary of the method: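 Same Calu-3 xenograft nude mice and intravenous dosing every four days, with a PBS control group. Body weight was recorded every four days during the efficacy study. At termination (38 days), heart, liver, spleen, kidney and lung tumor were formalin-fixed and paraffin-embedded. Sections of 5 μm were H&E-stained and examined microscopically by a toxicologist.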

[2] = tested on: Calu-3; assay: Apoptosis study; format: cell-based, human; settings: Calu-3, 3 μM, 12 h, annexin V-FITC/PI, n=3
Summary of the method: (§1)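 Cells were seeded at 2×10⁵ cells/mL in flasks and cultured 24 h. At 70% confluence they were exposed to 3 μM test compound in serum-free medium for 12 h. Cells were then trypsinized, washed in ice-cold PBS and resuspended in binding buffer at 2.5×10⁶ cells/mL. Staining with annexin V-FITC plus propidium iodide ran 15 min before flow cytometry.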

[3] = tested on: BT474 3D tumor spheroids; assay: Antiproliferative activity in multicellular 3D tumor spheroid; format: cell-based, human; settings: read-out: 3D tumor spheroid IC50 (72 Hours) BT474, hanging drop spheroids, CellTiter-Glo 3D, mean ± SD, n=3
Summary of the method: (§2)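 Hanging-drop spheroids seeded at 500 cells/μL in 40 μL of medium and formed over 24 h at 37 °C, 5% CO2, humidified. Spheroids moved to round-bottom 96-well plates in serum-free medium and treated with test compound at 0.01–100 μM for 72 h at 37 °C. Viability read by CellTiter-Glo 3D luminescence, and IC50 derived from the dose-response.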

[4] = tested on: MCF-7 3D tumor spheroids; assay: as above; format: cell-based, human; settings: read-out: 3D tumor spheroid IC50 (72 Hours) MCF-7, hanging drop spheroids, CellTiter-Glo 3D, mean ± SD, n=3
Summary of the method: as §2

[5] = tested on: non-cancerous lung fibroblast cells (HLFs); assay: Antiproliferative activity, CellTiter-Glo assay; format: cell-based, human; settings: read-out: IC50 (72 Hours) HLFs, 72 h incubation, triplicate
Summary of the method: (§3)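 Cells were plated in 96-well plates and held 24 h at 37 °C in 5% CO2. Media with 10% FBS, 1% penicillin-streptomycin and 1% insulin were RPMI-1640 for BT474, EMEM for Calu-3 and Fibroblast Basal Medium for HLFs. Test compound or liposome was added at 0.001–100 μM for 72 h. Cells were PBS-washed before CellTiter-Glo luminescence. Triplicate runs; IC50 from dose-response plot.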

[6] = tested on: Calu-3; assay: Antiproliferative activity, CellTiter-Glo assay; format: cell-based, human; settings: read-out: IC50 (72 Hours) Calu-3, 72 h incubation, triplicate
Summary of the method: as §3

[7] = tested on: Calu-3 3D tumor spheroids; assay: Antiproliferative activity in multicellular 3D tumor spheroid; format: cell-based, human; settings: read-out: 3D tumor spheroid IC50 (72 Hours) Calu-3, hanging drop spheroids, CellTiter-Glo 3D, mean ± SD, n=3
Summary of the method: as §2

[8] = tested on: MCF-7 spheroids; assay: In vitro tumor growth inhibition in 3D tumor spheroids; format: cell-based, human; settings: 3 μM, 5 days
Summary of the method: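 MCF-7 cells (40 μL at 125 cells/μL) grown as hanging-drop spheroids at 37 °C, 5% CO2, humidified, until about 100–200 μm, then moved to round-bottom 96-well plates (day zero). Treated with test compound at 3 μM, with untreated controls. Imaged for five consecutive days under a 4× objective, and volume calculated as 0.5 × length × width².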

[9] = tested on: BT474; assay: Antiproliferative activity, CellTiter-Glo assay; format: cell-based, human; settings: read-out: IC50 (72 Hours) BT474, 72 h incubation, triplicate
Summary of the method: as §3

[10] = tested on: BT474; assay: Apoptosis study; format: cell-based, human; settings: BT474, 3 μM, 12 h, annexin V-FITC/PI, n=3
Summary of the method: as §1

[11] = tested on: Calu-3 bearing nude mice; assay: In vivo antitumor activity; parameters: species or system BALB/c nude mice; settings: intravenous, Dox-equivalent dose 6 mg kg−1 every four days, mean ± SD, n=5
Summary of the method: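 Male and female BALB/c nude mice (22–35 g) received 1×10⁷ Calu-3 cells in 100 μL culture medium subcutaneously in the right back. At 30–50 mm³ tumors, mice were randomized (n = 5/group). Dosing was intravenous every four days, with PBS as control. Tumor volume was measured every four days. Mice were killed at 38 days and tumors weighed.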

With `COc1cccc2c1C(=O)c1c(O)c3c(c(O)c1C2=O)C[C@@](O)(C(=O)CO)C[C@@H]3O[C@H]1C[C@H](N)[C@H](O)[C@H](C)O1` [Free Dox, Doxorubicin] the body weight loss ([1]; Dox-equivalent 6 mg kg−1 every four days, 38 days after tumor implantation) was “significant weight loss”, the “histopathology of heart tissues” value ([1]; H&E, at 38 days, compared to control group) was “some amount of vascular degeneration” and the “histopathology of liver and kidneys” value ([1]; H&E, at 38 days, compared to control group (PBS)) was “no apparent inflammatory reaction, structural modification, or pathological abnormalities”. The histopathology of spleen ([1]; H&E, at 38 days, compared with control group) was “loss of lymphoid blue matter and deposition of red matter”, the “total percentage of apoptosis” value [2] was 16.83% and the IC50 [3] was 0.845 ± 0.058 µM. The IC50 [4] was 0.548 ± 0.125 µM, the IC50 [5] was 0.17 ± 0.082 µM and the IC50 [6] was 0.158 ± 0.075 µM. The IC50 [7] was 0.745 ± 0.054 µM, the “inhibition of spheroid growth” value [8] was “significant inhibition of spheroidal tumor growth” and the IC50 [9] was 0.399 ± 0.079 µM. The “total percentage of apoptosis” value [10] was 35.49%, the “mean tumor size at 38 days after implantation” value [11] was 68.26 ± 25.89 mm^3 and the “mean tumor weight at 38 days after implantation” value [11] was 162.8 ± 21.98 mg.
